Reference: ChEMBL document CHEMBL1121366, “Synthesis and immunological activity of 5,6,6a,8,9,11a-hexahydronaphth[1',2':4,5]imidazo[2,1-b]thiazoles and 5,6,6a,9,10,11a-hexahydroanaphth[2',1':4,5]imidazo[2,1-b]thiazoles” (J Med Chem, 1980)

Experiments:
Mus musculus [1] = test: Tested for increase in foot-pad thickness (mm) by its effect on cellular immune response in mice against sheep red blood cells by the DHR method in experiment 12 at dose 3 mg/kg; type: functional
How it was run: (§1)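 Delayed-type hypersensitivity was run in male CDF1 (Balb/c × DBA/2Cr) mice, 8-10 weeks old, groups of four. Mice were sensitized with 1 × 10^8 SRBC in PBS into one hind footpad, with sc inguinal dosing in saline or in 1% Me2SO-saline. Four days later the opposite footpad was challenged with 1 × 10^8 SRBC. The read-out was the gauge-measured increase in thickness from just before to 24 h after challenge, as mean ± SE (n = 4).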

Mus musculus [2] = test: Tested for increase in foot-pad thickness (mm) by its effect on cellular immune response in mice against sheep red blood cells by DHR method in experiment 12 at dose 12 mg/kg; type: functional; how it was run: as §1
Mus musculus [3] = test: Effect on humoral immune response in mice against sheep red blood cells by the plaque-forming cell (PFC/10e6 spleen cells) method in experiment 3 at dose 12 mg/kg; type: functional
How it was run: (§2)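 Male ICR mice, 8-10 weeks old, groups of four, were immunized iv with 1 × 10^8 SRBC in PBS. After 24 h they received a single sc inguinal dose in saline, or as a suspension in saline with 1% Me2SO. Splenic hemolytic plaque-forming cells were counted 4 days later by Cunningham's method. Values are the mean of four ± SE, with a paired t test against the control.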

Mus musculus [4] = test: Effect on humoral immune response in mice against sheep red blood cells by the plaque-forming cell (PFC/10e6 spleen cells) method in experiment 3 at dose 3 mg/kg; type: functional; how it was run: as §2
Mus musculus [5] = test: Tested for increase in foot-pad thickness (mm) by its effect on cellular immune response in mice against sheep red blood cells by the DHR method in experiment 16 at dose 3 mg/kg; type: functional
How it was run: (§3)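 Male mice, 8–10 weeks old, ICR strain. Groups of four were sensitized with 1 × 10^8 SRBC in PBS into one hind footpad, with compound given sc in the inguinal region in saline or saline/1% Me2SO. Four days later, 1 × 10^8 SRBC were injected into the other hind footpad. Foot thickness was measured with a dial gauge just before and 24 h after this challenge, and the increase was taken as the difference. Values are the mean of four mice ± SE.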

Mus musculus [6] = test: Effect on humoral immune response in mice against sheep red blood cells by the plaque-forming cell (PFC/10e6 spleen cells) method in experiment 7 at dose 12 mg/kg; type: functional
How it was run: (§4)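 Male mice, 8–10 weeks old, CDF1 (Balb/c × DBA/2Cr) in experiment 7. Groups of four were immunized iv with 1 × 10^8 SRBC in PBS. After 24 h, compound was given sc in the inguinal region in saline or saline/1% Me2SO. Four days later, splenic hemolytic plaque-forming cells were counted by the Cunningham method and expressed per 10^6 spleen cells. Values are the mean of four mice ± SE.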

Mus musculus [7] = test: Effect on humoral immune response in mice against sheep red blood cells by the plaque-forming cell (PFC/10e6 spleen cells) method in experiment 7 at dose 3 mg/kg; type: functional; how it was run: as §4
Mus musculus [8] = test: Tested for increase in foot-pad thickness (mm) by its effect on cellular immune response in mice against sheep red blood cells by DHR method in experiment 16 at dose 12 mg/kg; type: functional; how it was run: as §3
Mus musculus [9] = test: Tested for increase in foot-pad thickness (mm) by its effect on cellular immune response in mice against sheep red blood cells by the DHR method in experiment 14 at dose 3 mg/kg; type: functional; how it was run: as §1
Mus musculus [10] = test: Tested for increase in foot-pad thickness (mm) by its effect on cellular immune response in mice against sheep red blood cells by DHR method in experiment 14 at dose 12 mg/kg; type: functional; how it was run: as §1
Mus musculus [11] = test: Effect on humoral immune response in mice against sheep red blood cells by the plaque-forming cell (PFC/10e6 spleen cells) method in experiment 5 at dose 12 mg/kg; type: functional
How it was run: (§5)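 Male CDF1 (Balb/c × DBA/2Cr) mice, 8-10 weeks old, groups of four, were immunized iv with 1 × 10^8 SRBC in PBS. After 24 h they received a single sc inguinal dose in saline, or as a suspension in saline with 1% Me2SO. Spleens were taken 4 days later and hemolytic plaque-forming cells counted by Cunningham's method. Values are the mean of four mice ± SE, with a paired Student's t test against the control.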

Mus musculus [12] = test: Effect on humoral immune response in mice against sheep red blood cells by the plaque-forming cell (PFC/10e6 spleen cells) method in experiment 5 at dose 3 mg/kg; type: functional; how it was run: as §5
Mus musculus [13] = test: Tested for increase in foot-pad thickness (mm) by its effect on cellular immune response in mice against sheep red blood cells by the DHR method in experiment 15 at dose 3 mg/kg; type: functional; how it was run: as §3
Mus musculus [14] = test: Tested for increase in foot-pad thickness (mm) by its effect on cellular immune response in mice against sheep red blood cells by DHR method in experiment 15 at dose 12 mg/kg; type: functional; how it was run: as §3
Mus musculus [15] = test: Effect on humoral immune response in mice against sheep red blood cells by the plaque-forming cell (PFC/10e6 spleen cells) method in experiment 6 at dose 12 mg/kg; type: functional; how it was run: as §5
Mus musculus [16] = test: Effect on humoral immune response in mice against sheep red blood cells by the plaque-forming cell (PFC/10e6 spleen cells) method in experiment 6 at dose 3 mg/kg; type: functional; how it was run: as §5
Mus musculus [17] = test: Tested for increase in foot-pad thickness (mm) by its effect on cellular immune response in mice against sheep red blood cells by the DHR method in experiment 13 at dose 3 mg/kg; type: functional
How it was run: (§6)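 Male ICR mice, 8-10 weeks old, groups of four, were sensitized with 1 × 10^8 SRBC in PBS into one hind footpad and dosed sc in the inguinal region, in saline or in saline with 1% Me2SO. Four days later the other footpad was challenged with 1 × 10^8 SRBC. Foot thickness was gauged just before and 24 h after challenge, and the increase was reported as mean of four ± SE.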

Mus musculus [18] = test: Tested for increase in foot-pad thickness (mm) by its effect on cellular immune response in mice against sheep red blood cells by DHR method in experiment 13 at dose 12 mg/kg; type: functional; how it was run: as §6
Mus musculus [19] = test: Effect on humoral immune response in mice against sheep red blood cells by the plaque-forming cell (PFC/10e6 spleen cells) method in experiment 4 at dose 12 mg/kg; type: functional; how it was run: as §5
Mus musculus [20] = test: Effect on humoral immune response in mice against sheep red blood cells by the plaque-forming cell (PFC/10e6 spleen cells) method in experiment 4 at dose 3 mg/kg; type: functional; how it was run: as §5
Mus musculus [21] = test: Effect on humoral immune response in mice against sheep red blood cells by the plaque-forming cell (PFC/10e 6 spleen cells) method in experiment 2 at dose 12 mg/kg; type: functional; how it was run: as §2
Mus musculus [22] = test: Effect on humoral immune response in mice against sheep red blood cells by the plaque-forming cell (PFC/10e 6 spleen cells) method in experiment 2 at dose 3 mg/kg; type: functional; how it was run: as §2
Mus musculus [23] = test: Tested increase in foot-pad thickness (mm) by its effect on cellular immune response in mice against sheep red blood cells by the DHR method in experiment 16 at dose 3 mg/kg; type: functional
How it was run: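 Male ICR mice, 8–10 weeks old, groups of four. Sensitized with SRBC (1 × 10^8) in PBS injected into one hind footpad; compound given sc in the inguinal region in saline or in saline with 1% Me2SO. Four days later the other hind footpad was challenged with SRBC (1 × 10^8). Dial gauge read just before and 24 h after challenge. Value is the mean increase ± SE.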

Mus musculus [24] = test: Tested for increase in foot-pad thickness (mm) by its effect on cellular immune response in mice against sheep red blood cells by DHR method in experiment 11 at dose 12 mg/kg; type: functional; how it was run: as §6
Mus musculus [25] = test: Tested for the immunological activity by its effect on humoral immune response in mice against sheep red blood cells (SRBC) by the plaque-forming cell (PFC/10e 6 spleen cells) method in experiment 7 at dose 3 mg/kg; type: functional; how it was run: as §5
Mus musculus [26] = test: Tested for the immunological activity by its effect on humoral immune response in mice against sheep red blood cells (SRBC) by the plaque-forming cell (PFC/10e 6 spleen cells) method in experiment 7 at dose 12 mg/kg; type: functional; how it was run: as §5
Mus musculus [27] = test: Acute lethal dose was determined in mice upon intravenous administration; type: ADME, organism-based; conditions: in vivo
How it was run: (§7)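 Male mice, 8–10 weeks old, CDF1 (Balb/c × DBA/2Cr). Groups of six dosed once, either iv or sc. Three to five dose levels were chosen from 400, 300, 150, 80, 40, 20 and 10 mg/kg. LD50 was calculated by the Litchfield–Wilcoxon method. Vehicle was saline or saline with 1% Me2SO, depending on compound.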

Mus musculus [28] = test: Acute lethal dose was determined in mice upon subcutaneous administration; type: ADME, organism-based; conditions: in vivo, sc; how it was run: as §7

Fc1ccc2c(c1)CCC1N=C3SCCN3C21 (trans isomer)
Increase in footpad thickness (Mus musculus [1]): 0.42 mm | Increase in footpad thickness (Mus musculus [2]): 0.42 mm | PFC (Mus musculus [3]): 2070 | PFC (Mus musculus [4]): 2550

Brc1ccc2c(c1)C1N=C3SCCN3C1CC2 (trans isomer)
Increase in footpad thickness (Mus musculus [5]): 0.35 mm | PFC (Mus musculus [6]): 920 | PFC (Mus musculus [7]): 740 | Increase in footpad thickness (Mus musculus [8]): 0.31 mm

Clc1ccc2c(c1)CCC1C2N=C2SCCN21 (trans isomer)
Increase in footpad thickness (Mus musculus [9]): 0.5 mm | Increase in footpad thickness (Mus musculus [10]): 0.46 mm | PFC (Mus musculus [11]): 790 | PFC (Mus musculus [12]): 1530

Brc1ccc2c(c1)C1C(CC2)N=C2SCCN21 (configuration not stated)
Increase in footpad thickness (Mus musculus [13]): 0.35 mm | Increase in footpad thickness (Mus musculus [14]): 0.38 mm | PFC (Mus musculus [15]): 870 | PFC (Mus musculus [16]): 980

Brc1ccc2c(c1)C1N=C3SCCN3C1CC2 (cis isomer)
Increase in footpad thickness (Mus musculus [13]): 0.36 mm | Increase in footpad thickness (Mus musculus [14]): 0.45 mm | PFC (Mus musculus [15]): 1495 | PFC (Mus musculus [16]): 960

Clc1ccc2c(c1)CCC1C2N=C2SCCN21 (cis isomer)
Increase in footpad thickness (Mus musculus [17]): 0.26 mm | Increase in footpad thickness (Mus musculus [18]): 0.33 mm | PFC (Mus musculus [19]): 970 | PFC (Mus musculus [20]): 1560

c1ccc2c(c1)CCC1N=C3SCCN3C21 (trans isomer)
PFC (Mus musculus [21]): 2580 | PFC (Mus musculus [22]): 2440 | Increase in footpad thickness (Mus musculus [23]): 0.27 mm | Increase in footpad thickness (Mus musculus [24]): 0.39 mm | PFC (Mus musculus [25]): 1110 | PFC (Mus musculus [26]): 960 | LD50 (Mus musculus [27]): 26 mg/kg | LD50 (Mus musculus [28]): 190 mg/kg | Increase in footpad thickness (Mus musculus [8]): 0.43 mm

Clc1ccc2c(c1)CCC1N=C3SCCN3C21 (configuration not stated)
Increase in footpad thickness (Mus musculus [17]): 0.27 mm | Increase in footpad thickness (Mus musculus [18]): 0.28 mm | PFC (Mus musculus [19]): 1700 | PFC (Mus musculus [20]): 1880
